The nature of data set [1]: folding enthalpy; higher = less favourable; fluorescence melt of hairpins on a sequencing array, two-state fit. The note with it: sodium 0.088 M. An outline of the steps:
(§1)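 On a sequenced MiSeq flow cell, library hairpins with annealed Cy3 and quencher oligos were imaged for Cy3 fluorescence in 2.5 °C steps up to 60 °C, in 50 mM Na-HEPES pH 8.0, 25 mM NaCl. Normalisation used pre-quench Cy3 and control constructs. Bootstrapped two-state fits gave melting temperature and folding enthalpy, combined by inverse variance across four replicates and with fitted temperatures raised by 9.35 °C to match UV melts.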

Data set [2] can be described thus: melting temperature; fluorescence melt of hairpins on a sequencing array, two-state fit, raised by 9.35 °C to match UV melts. As to conditions: sodium 0.088 M. An outline of the steps: as §1

On to GCTGGCGAAAGCCTTAGC ((((((....)))..))), for which the folding enthalpy in data set [1] was -15.1 kcal/mol. Besides, the Tm in data set [2] was determined as 44.4 °C.

Consider GCTGGGCGAAAGCAGAGC (((..((....))..))), for which the folding enthalpy in data set [1] is -19.8 kcal/mol. Also, the Tm in data set [2] stood at 49.5 °C.

Regarding GCTGGGCGAAAGCCAAGC (((.(((....))).))), in data set [1], the folding enthalpy was -26.8 kcal/mol. Further, in data set [2], the Tm was determined as 66.8 °C.

For GCTGGGCGAAAGCCACGC ((..(((....)))..)), the folding enthalpy in data set [1] is -15.6 kcal/mol. Moreover, the Tm in data set [2] amounted to 48 °C.

For GCTGGGCGAAAGCCTAGC (((.(((....))).))), the folding enthalpy in data set [1] was -31.5 kcal/mol. For the same sequence, the Tm in data set [2] is 66.2 °C.

As to GCTGGGCGAAAGCGCCGC ((.(.((....)).).)), the folding enthalpy in data set [1] was -18.2 kcal/mol. In addition, in data set [2], the Tm was found to be 47.4 °C.

Consider GCTGGGCGAAAGCGTAGC (((..((....))..))), for which, in data set [1], the folding enthalpy was -22.5 kcal/mol. Further, the Tm in data set [2] is 52.1 °C.

Regarding GCTGGGGGAAACCTCAGC ((((.((....)).)))), the folding enthalpy in data set [1] is -44.8 kcal/mol. In addition, the Tm in data set [2] turned out to be 54.6 °C.

GCTGGGGGAAACCTCGGC ((.(.((....)).).)): the folding enthalpy in data set [1] was -28.9 kcal/mol. Also, the Tm in data set [2] is 44.4 °C.

With GCTGTAGAAATACAGC ((((((....)))))), in data set [1], the folding enthalpy was -34.7 kcal/mol. Also, the Tm in data set [2] turned out to be 56.9 °C.

Take GCTGTAGGAAACCACAGC (((((.(....).))))): the folding enthalpy in data set [1] was -36.3 kcal/mol. Further, the Tm in data set [2] is 47.5 °C.

In the case of GCTGTCCCGAAAGGGAGC (((..(((....)))))), the folding enthalpy in data set [1] was -11 kcal/mol. Also, in data set [2], the Tm was determined as 41.5 °C.

Turning to GCTGTCGAAAGACCAGC ((((((....))).))), in data set [1], the folding enthalpy is -20.8 kcal/mol. Further, the Tm in data set [2] came to 51.3 °C.

Turning to GCTGTCGAAAGACCCAGC ((((((....)))..))), the folding enthalpy in data set [1] is -15.9 kcal/mol. In addition, in data set [2], the Tm was found to be 34.8 °C.

For GCTGTCGAAAGACCGAGC ((((((....)))..))), the folding enthalpy in data set [1] was -21 kcal/mol. For the same sequence, in data set [2], the Tm is 37 °C.

For GCTGTCGAAAGACCTAGC ((((((....)))..))), the folding enthalpy in data set [1] was -15.7 kcal/mol. Further, the Tm in data set [2] is 36.5 °C.

GCTGTCGAAAGACGGAGC ((((((....)))..))): in data set [1], the folding enthalpy was -18.1 kcal/mol. The Tm in data set [2] amounted to 42.9 °C.

Take GCTGTCGAAAGACTAGC ((((((....))).))): the folding enthalpy in data set [1] is -24.4 kcal/mol. Besides, in data set [2], the Tm was found to be 50.3 °C.

Turning to GCTGTCGAAAGACTTAGC ((((((....)))..))), in data set [1], the folding enthalpy is -19.9 kcal/mol. Further, in data set [2], the Tm turned out to be 43 °C.

Consider GCTGTCGCGAAAGCGAGC (((..(((....)))))), for which the folding enthalpy in data set [1] is -8.75 kcal/mol. Also, the Tm in data set [2] came to 41.8 °C.

GCTGTCGGAAACAACAGC (((((.(....).))))): the folding enthalpy in data set [1] was -26.9 kcal/mol. Moreover, in data set [2], the Tm worked out at 46 °C.

Consider GCTGTGCCGAAAGGCAGC (((..(((....)))))), for which the folding enthalpy in data set [1] is -10.3 kcal/mol. For the same sequence, the Tm in data set [2] turned out to be 48.7 °C.

On to GCTGTGCGAAAGCAAAGC (((.(((....))).))), for which the folding enthalpy in data set [1] was -42.2 kcal/mol. Further, the Tm in data set [2] turned out to be 55.7 °C.

For the sequence GCTGTGCGAAAGCAATGC ((..(((....)))..)), the folding enthalpy in data set [1] was -19.1 kcal/mol. Also, the Tm in data set [2] was 42.8 °C.

On to GCTGTGCGAAAGCACCGC ((.((((....)))).)), for which the folding enthalpy in data set [1] was -17.9 kcal/mol. Besides, in data set [2], the Tm came to 58.7 °C.

In the case of GCTGTGCGAAAGCATGGC ((..(((....)))..)), the folding enthalpy in data set [1] is -22.4 kcal/mol. Moreover, the Tm in data set [2] is 59.5 °C.

GCTGTGCGAAAGCGAAGC (((..((....))..))): in data set [1], the folding enthalpy was -17.9 kcal/mol. Besides, the Tm in data set [2] was found to be 52.6 °C.

Turning to GCTGTGCGAAAGCGGAGC (((..((....))..))), the folding enthalpy in data set [1] is -22 kcal/mol. For the same sequence, the Tm in data set [2] came to 54.9 °C.

Turning to GCTGTGCGAAAGCTAAGC (((..((....))..))), in data set [1], the folding enthalpy was -21.4 kcal/mol. Besides, the Tm in data set [2] came to 53.1 °C.

Take GCTGTGGAAACACAGC ((((((....)))))): the folding enthalpy in data set [1] was -37.4 kcal/mol. Besides, the Tm in data set [2] turned out to be 68.7 °C.

In the case of GCTGTGGGAAACCATAGC (((.(((....))).))), in data set [1], the folding enthalpy was -22.3 kcal/mol. Moreover, the Tm in data set [2] was determined as 50 °C.

With GCTGTGGGAAACCGCAGC ((((.((....)).)))), the folding enthalpy in data set [1] is -44.6 kcal/mol. In data set [2], the Tm was 60.7 °C.

For the sequence GCTGTGGGAAACCGTAGC (((..((....))..))), the folding enthalpy in data set [1] is -18.5 kcal/mol. Besides, the Tm in data set [2] was found to be 34.4 °C.

Take GCTGTGGGAAACTGCAGC ((((..(....)..)))): in data set [1], the folding enthalpy was -20.3 kcal/mol. In data set [2], the Tm is 48.1 °C.

In the case of GCTGTTCGAAAGAATAGC (((.(((....))).))), the folding enthalpy in data set [1] was -44.9 kcal/mol. Besides, in data set [2], the Tm came to 53.2 °C.

Regarding GCTGTTGGAAACAATGGC ((..(((....)))..)), the folding enthalpy in data set [1] is -27.4 kcal/mol. Further, the Tm in data set [2] was found to be 39.9 °C.

For the origin of these results see the array DNA melting data of Ke et al. (doi:10.1101/2024.01.08.574731).
